For this test, the target named is Aldo-keto reductase family 1 member B1 (Homo sapiens, UniProt P15121). Briefly: In vitro inhibition of human placental aldose reductase. In a few lines: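 Human placental aldose reductase, partly purified (placentae homogenized in 0.1 M K phosphate pH 7.0 with 5 mM 2-mercaptoethanol, spun 33000g, peak fractions pooled). Assay in 50 mM K phosphate pH 7.1 with 0.4 M ammonium sulfate, 0.067 mM NADPH, 1.0 mM DL-glyceraldehyde; enzyme set to 4 milliunits; NADPH oxidation at 340 nm, 25 °C, 10 min. IC50 by log linear regression.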

Broadly, the IC50 is the midpoint of a concentration-inhibition curve. The compound `CCOC(=O)C1CN(Cc2cccc3ccccc23)C(=O)C1=O` (configuration not stated) showed an IC50 of 2300 nM. This counts as single-digit micromolar. As for `CCOC(=O)C1CN(Cc2ccccc2Cl)C(=O)C1=O` (configuration not stated), the figure is 2300 nM.
